HTRA1 inhibitor: HTRA1 serine protease inhibitors, primary screen, biochemical, fluorescence polarization, HTS | Q92743 | recombinant HTRA1, FP-rhodamine activity-based probe | inhibition, % at 5.96 µM | 340,000 compounds, 0.5% hits | AID 504803, 2011; in the data active = inhibition above about 36%;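 also: 0% = enzyme with DMSO and 100% = wells lacking enzyme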
ABHD4 inh: ABHD4 inhibitors, primary screen, biochemical, fluorescence polarization, mouse; purified mABHD4, FP-Rh probe fluorescence polarization; (Lyso)-N-acylphosphatidylethanolamine lipase (Mus musculus), Q8VD66; AID 720543, 2013; inhibition, % at 8.92 µM; 370,000 compounds, 0.54% hits;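 active = inhibition exceeding the mean over every tested compound plus 3 SD, cut at about 30% in these data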;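 also: 0% = plate median of compound wells and 100% = S159A mutant with DMSO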
Target sequence (Q8VD66 whole entry, looked up): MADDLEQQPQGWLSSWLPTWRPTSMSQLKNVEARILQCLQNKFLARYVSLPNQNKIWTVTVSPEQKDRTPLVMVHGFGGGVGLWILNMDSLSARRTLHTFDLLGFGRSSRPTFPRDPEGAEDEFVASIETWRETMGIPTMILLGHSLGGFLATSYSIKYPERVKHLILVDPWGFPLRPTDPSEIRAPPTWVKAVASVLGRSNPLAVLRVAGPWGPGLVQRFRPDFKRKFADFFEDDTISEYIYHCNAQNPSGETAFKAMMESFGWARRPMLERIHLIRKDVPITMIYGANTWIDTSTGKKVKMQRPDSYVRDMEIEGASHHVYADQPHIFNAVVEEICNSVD
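Test system: mABHD4 protein | Buffer or medium: HEPES pH 7.0 buffer, 150 mM NaCl, 0.01% Pluronic F-127 | Probe or stimulus: FP-Rh fluorescent activity-based probe, added after compound pre-incubation | Timing: Pre-incubation 45 min, probe exposure 60 min, at 25 °C | Technique: Fluorescence polarization, excitation 525 nm, emission 598 nm, BODIPY TMR filters | Repeats: Single well per compound (singlicate)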
SIAE inh: human SIAE inhibitors, primary screen, biochemical, fluorescence polarization, FP-Rh probe, 1536-well HTS; 370,000 compounds, 0.69% hits; SIAE FP-Rh probe binding; Sialate O-acetylesterase (Homo sapiens), Q9HAT2; inhibition, % at 9.66 µM; AID 1053197, 2014;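 active = inhibition above a cutoff: mean of compounds within the control limits plus 3 SD of those, cut at about 17% in these data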;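 also: 0% = plate median of compound wells and 100% = probe without SIAE protein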
RBBP9 inhibitor: human RBBP9 inhibitors, primary screen, biochemical, fluorescence polarization, FP-Rh probe, HTS; inhibition, % at 7.94 µM; recombinant RBBP9; 220,000 compounds, 0.2% hits;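 active = inhibition above the campaign mean of all tested compounds plus 3 SD, cut at about 14% in these data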;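 also: plate controls were DMSO wells with RBBP9 for no effect and wells lacking RBBP9 protein for full effect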
Target sequence (O75884 whole entry, looked up): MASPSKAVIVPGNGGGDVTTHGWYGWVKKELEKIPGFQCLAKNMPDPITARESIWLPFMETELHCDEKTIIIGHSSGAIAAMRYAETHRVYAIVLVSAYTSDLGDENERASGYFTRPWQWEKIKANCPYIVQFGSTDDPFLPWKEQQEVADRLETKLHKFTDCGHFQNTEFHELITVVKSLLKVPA
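Controls: DMSO-treated enzyme wells and wells lacking RBBP9 | Material: RBBP9 protein | Technique: Fluorescence polarization | Replication: Single well per compound, no replicates | Buffer or medium: Tris-NaCl-Pluronic buffer, pH 8.0 | Timing: 30 min compound preincubation, 45 min probe labeling, 25 °C | Read-out basis: Percent inhibition from mP, scaled between DMSO and no-protein wells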
HTRA1 inh conf: HTRA1 protease inhibitors, retest, confirmation, biochemical, fluorescence polarization; shares compounds with HTRA1 inhibitor; recombinant HTRA1, FP-rhodamine activity-based probe; inhibition, % at 5.96 µM; 1,600 compounds, 66% hits;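 active = mean inhibition over three repeats above a set limit taken from the earlier primary screen, cut at about 37% in these data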;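 also: 0% = HTRA1 with DMSO and 100% = wells lacking HTRA1; inhibitors block probe binding so polarization drops and inhibition rises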
ABHD4 confirm: ABHD4 inhibitors, retest, confirmation, biochemical, fluorescence polarization, mouse | shares compounds with ABHD4 inh | purified mABHD4, FP-Rh probe fluorescence polarization | 1,800 compounds, 55% hits | inhibition, % at 8.92 µM;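 active = mean inhibition across replicates above the hit cutoff set in the primary screen, cut at about 30% in these data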;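 also: 0% = wild-type ABHD4 with DMSO and 100% = catalytically dead S159A mutant with DMSO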
SIAE inh conf: human SIAE inhibitors, retest, confirmation, biochemical, fluorescence polarization, FP-Rh probe, triplicate | 2,300 compounds, 13% hits | SIAE FP-Rh activity-based probe | inhibition, % at 9.66 µM | shares compounds with SIAE inh;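 active = mean inhibition of the replicates above the hit cutoff set in the primary screen, cut at about 17% in these data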;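 also: 0% = SIAE with DMSO and probe and 100% = probe without SIAE; inhibitors lower polarization as more probe stays unbound to SIAE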
An asterisk follows results filed as active; · = no result shown; + = active, no number; ! = not confirmed by another sample. Sampled rows, rich in hits. Any-hit rate of the full collection: about 1.4%.

SMILES	HTRA1 inhibitor	ABHD4 inh	SIAE inh	RBBP9 inhibitor	HTRA1 inh conf	ABHD4 confirm	SIAE inh conf
Cc1cc(O)ccc1N/C=C1\CCCC1=O	31	69*	46*	8	·	17	1
Cc1ccc(N=Nc2ccc(O)c3ncccc23)cc1C	39*	6	7	-4	82*	·	·
O=C(Cc1cccc(C(F)(F)F)c1)Nc1cc(S(=O)(=O)N2CCOCC2)ccc1N1CCCC1	-19	2	-2	·	·	·	·
COc1ccc(C)cc1NS(=O)(=O)c1ccc2c(c1)N(C)CCO2	-1	6	4	·	·	·	·
c1ccc(-c2nnc(-c3ccccn3)c(-c3ccccn3)n2)nc1	·	-4	6	-6	·	·	·
Cn1c2ccccc2c2cc(/C=N/NC(=O)c3cc(O)ccc3O)ccc21	64*	52*	50*	·	64*	0	5
c1cc2c3c(cccc3c1)C(N1CCN(C3=Nc4cccc5cccc3c45)CC1)=N2	·	·	·	-3	·	·	·
Oc1ccc(C2=Nn3c(nnc3-c3ccco3)SC2)cc1O	44*	43*	30*	3	34	40*	17
O=C(CNC(=O)c1sc2ccccc2c1Cl)NC1CC1	0	6	-2	·	·	·	·
Cc1cc(N(C)C)ccc1N=Nc1ccc2ncccc2c1	37*	45*	3	6	37*	54*	·
Cc1ccc(-n2c(SCC(=O)Nc3ccccc3-c3ccccc3)nnc2-c2ccccc2)cc1	·	-16	-1	·	·	·	·
CN1OC[C@@H]2CN3C(=Nc4cc(C(F)(F)F)cc(C(F)(F)F)c4)Sc4ccccc4[C@@H]3C[C@@H]21	·	-8	1	·	·	·	·
CC(=O)Nc1ccc(-c2csc(N/N=C(/C)c3ccccc3)n2)cc1	34	19	11	-3	·	·	·
CC(C)CN=Cc1c(O)c([N+](=O)[O-])cc2oc3c(c12)CCCC3	44*	20	24*	3	43*	·	1
CCCC(=O)NC(c1ccc(C)cc1)c1ccc2cccnc2c1O (configuration not stated)	45*	·	·	·	58*	·	·
CCOc1ccc(-n2c(SCC(=O)Nc3ccc(S(=O)(=O)Nc4nccs4)cc3)nnc2-c2ccc(C(C)(C)C)cc2)cc1	·	-82	-51	·	·	·	·
N#C/C(=C\c1ccc(O)c(O)c1)C(=O)Nc1ccccc1	68*	73*	10	·	177*	43*	·
CCCCC(=Nc1ccc(N)cc1)C1=C(O)C(C(=O)OC)C(C)(C)CC1=O (configuration not stated)	64*	72*	44*	12	9	16	8
Cc1ccc(S(=O)(=O)NCc2ccc3c(c2)cc(C)n3C)cc1	40*	60*	28*	-4	11	1	3
CCc1nc2ccc(C(=O)NCc3ccc4c(c3)OCO4)cn2c1N(C)C(=O)Cc1ccccc1	·	-8	-2	·	·	·	·
O=C(N/N=C/c1ccc(-c2ccccc2Cl)o1)c1ccccc1	-19	-7	6	-9	·	·	·
Cc1ccc(N=Cc2cccc(O)c2O)c(C)c1	84*	49*	20*	8	43*	30*	8
CN(C)c1ccc2nc3ccc(=O)cc-3sc2c1	58*	113*	82*	·	79*	56*	68*
CCN(CC)Cc1cc(Nc2c3ccccc3nc3c4ccccc4n(C)c23)cc(CN(CC)CC)c1O	38*	33*	17*	·	18	·	4
Nc1nc(-c2ccccn2)nc(N)c1Cc1ccc(Cl)cc1Cl	39*	8	-10	2	35	·	·
SMILES	HTRA1 inhibitor	ABHD4 inh	SIAE inh	RBBP9 inhibitor	HTRA1 inh conf	ABHD4 confirm	SIAE inh conf
COc1ccc(C(=O)/C=C(\Nc2ccc(F)cc2)c2ccc(OC)cc2OC)c(OC)c1	·	5	-1	·	·	·	·
O=C(CCl)N(C1CCCC1)C1CCS(=O)(=O)C1 (configuration not stated)	8	3	0	·	·	·	·
COc1cc(C2NC(=O)NC(C)=C2C(=O)OCC2CCCCC2)ccc1O (configuration not stated)	8	1	2	·	·	·	·
CCCCCCn1c(=O)[nH]c2nc3cc(N)c(C)cc3nc2c1=O	64*	49*	18*	0	15	39*	9
COc1cc([C@@H]2Oc3cc(C4Oc5cc(O)cc(O)c5C(=O)[C@H]4O)ccc3O[C@H]2CO)ccc1O (some centres not stated)	17	·	·	·	·	·	·
O=c1cc(CN2CCN(Cc3ccccc3)CC2)c2ccc(O)c(O)c2o1	61*	19	1	·	70*	·	·
COC(=O)c1ccccc1-c1c2ccc(=N)cc-2oc2cc(N)ccc12	136*	+	+	·	142*	183*	+
Oc1c(CN2CCCCC2)cc(COCc2ccccc2)c2cccnc12	65*	14	-3	3	72*	·	·
OC1CCC2CN3CCc4c([nH]c5ccccc45)C3CC2C1 (configuration not stated)	·	9	4	·	·	·	·
Cc1cc2cc(CNC(=O)Nc3ccc(Cl)c(Cl)c3)ccc2n1C	41*	38*	33*	-12	13	-12	-9
O=C(CSc1cccc2cccnc12)N/N=C/c1cccc(O)c1	-9	-6	-3	-9	·	·	·
CNc1ccc2c3c(cccc13)C(=O)N(C)C2=O	84*	103*	70*	·	75*	119*	66*
Cc1ccc(S(=O)(=O)Nc2nc3ccccc3nc2NCc2ccco2)cc1	43*	55*	23*	13	-6	-5	2
COc1cc(OC)cc(C(=O)N[C@H](C(=O)OCC(=O)N2CCN(S(=O)(=O)c3ccc(C)cc3)CC2)C(C)C)c1	-9	-2	9	·	·	·	·
Cc1c(C)[n+](=O)c(C)c(C)n1[O-]	4	6	1	·	·	·	·
O=c1cc(-c2ccccc2)oc2cc(O)c(O)c(O)c12	80*	52*	17	·	85*	37*	·
Oc1cc(CNC2CCCCC2)c(O)cc1CNC1CCCCC1	48*	38*	3	·	64*	56*	·
OC1COCOC1C(O)C1OCOCC1O (configuration not stated)	-9	-2	3	·	·	·	·
COc1cc(-c2nc(-c3ccccc3)c(-c3ccc(F)cc3)[nH]2)cc2c1OCO2	-5	12	9	-11	·	·	·
CC(=O)NC1CCCCN(C)C1=O (configuration not stated)	·	7	0	·	·	·	·
O=C(O)/C=C\C(=O)Nc1ccc(N2CCN(c3cccc(Cl)c3)CC2)cc1	52*	42*	26*	-3	40*	21	1
CC1CCN(CCCNS(=O)(=O)c2cc3c(cc2Br)CCN3C(=O)C2CC2)CC1	·	8	4	·	·	·	·
